# Compound activity as filed in PubChem BioAssay.
# Most compounds without a hit are left out; they make up all but 1.6% or so of the library.
# TbMetRS inhib – T. brucei MetRS inhibitors, primary screen, biochemical, luminescence; methionyl-tRNA synthetase (Trypanosoma brucei brucei); purified T. brucei MetRS, ATP depletion, Kinase-Glo luminescence; inhibition, % at 11.9 µM; 360,000 compounds, 0.4% hits;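 active = inhibition above a per-plate cutoff of the control wells' mean inhibition plus 3 SD, cut at about 5.5% in these data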;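 also: 0% = DMSO wells median and 100% = median of wells with control inhibitor compound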
#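 assay system = parasite MetRS enzyme | timing = 15 min preincubation, 2 h reaction, all 25 °C | evaluation = percent inhibition relative to median high and low control wells | medium = HEPES buffer containing pyrophosphatase, BSA, spermine, DTT | compound = single dose, 11.9 µM final nominal, 0.9% final DMSO | detection = Kinase-Glo luminescence, ATP depletion format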
# Arrestin-AP2 inh – inhibitors of beta-arrestin/AP2 binding, primary screen, biochemical, GPCR trafficking, flow cytometry. beta-arrestin 1 C-terminal peptide binding to AP2 beta2-adaptin appendage (human). FITC-arrestin peptide / GST-AP2 beads; AP2 beta2 appendage carries R879A mutation. inhibition, % at 10 µM. 340,000 compounds, 0.31% hits. AID 504490, 2011;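 active = inhibition above a set limit, near 3 SD of compounds lacking own fluorescence, cut at about 54% in these data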;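 also: plate controls were DMSO wells for no effect and 5 µM unlabelled arrestin peptide for full effect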
#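 Test system: GST-tagged AP2 beta2-adaptin appendage (R879A) on 4 µm glutathione beads; also added: fluorescein-tagged arrestin peptide at 50 nM final; timing: 12 min plus 1 h, RT; signal: flow cytometry, FL1 (488/535 nm); read-out: percent drop in bead-associated FITC signal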
# Rin1 Abl inh – inhibitors of Rin1-Abl protein binding, primary screen, biochemical, TR-FRET | inhibition, % at 7.35 µM | 360,000 compounds, 0.4% hits | Tyrosine-protein kinase ABL1 (Homo sapiens) + Ras and Rab interactor 1 (Homo sapiens), … | AID 588664, 2011; in the data active = inhibition above about 5%, passing the limit was not always enough
# SKN-1 block – suppressors of acrylamide-induced Pgst-4::GFP reporter in worms, primary screen, SKN-1 inhibitor project, whole organism, uHTS, GFP/RFP fluorescence ratio, strain VP596. C. elegans VP596 Pgst-4::GFP/RFP ratio, 24 h. inhibition, % at 21.8 µM. 360,000 compounds, 0.49% hits. AID 624304, 2012;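 active = interference check ratio from 0.5 to 1.5 plus GFP to RFP signal ratio inhibition reaching or exceeding a fixed threshold, cut at about 30% in these data, passing the limit was not always enough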
# MT1-MMP act inh – blockers of MT1-MMP proenzyme processing, primary screen, HT1080 RFP-PRO-GFP cells, GFP/RFP fluorescence | Matrix metalloproteinase-14 (Homo sapiens), P50281 | GFP/RFP ratio fluorescence, overnight; percent of plate control window, DMSO zero | 360,000 compounds, 0.061% hits | GFP/RFP ratio change, % at 20 µM | AID 651647, 2012;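 active = GFP/RFP ratio change of at least 30% with cell ATP level not reduced by more than half and red fluorescence within 50% of control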
#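 Test system: HT1080 RFP-PRO-GFP cells; Benchmarks: DMSO and RFP-L50D-GFP cell wells; Timing: cells overnight before dosing, compound overnight, 37 °C, 5% CO2; Compound: one 20 µM compound dose with 1% DMSO; Read-out: GFP/RFP fluorescence ratio.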
# Starred values were filed as active, the others as inactive; · = no result given.
SMILES,TbMetRS inhib,Arrestin-AP2 inh,Rin1 Abl inh,SKN-1 block,MT1-MMP act inh
CC(=O)NNS(=O)(=O)c1scc(S(=O)(=O)c2ccc(Cl)cc2)c1C,1.4,-0.2,-1.3,7.5,0.7
Cc1cc(C)c2ccc3c(C)c(C)nc3c2[nH]1,-1.2,44.4,-3.8,53.2*,-9.5
Cc1nn(CC(=O)NCCCc2ccccc2)c(=O)c2cccn12,0.9,-15.6,0.0,-12.8,-1.6
O=C1c2cc(S(=O)(=O)NCCO)ccc2-c2ccc(S(=O)(=O)NCCO)cc21,-0.5,9.2,-4.1,-0.1,-1.4
c1ccc(OCc2nc(-c3cccs3)no2)cc1,0.4,4.7,2.5,39.9*,4.5
O=c1c2cc3c(cc2[nH]c(=S)n1Cc1ccco1)OCO3,1.3,5.9,7.0,40.4*,-1.7
COc1cccc(-c2nc(-c3cccs3)no2)c1,-0.5,1.7,1.4,46.2*,-0.9
FCCCOc1ccc(/C=N/OCc2ccc(Cl)cc2)cc1,-0.6,-7.4,-3.1,41.6*,-5.4
COc1cc(NC(=O)C2(C)CCCN2C)cc(OC)c1OC (stereo not given),-0.3,·,1.6,0.7,0.9
Fc1cc(Br)ccc1COc1ccc(-c2nnco2)cc1,0.4,-11.3,0.7,49.0*,4.4
CCn1c(CC(=O)Nc2ccc(Cl)cc2)nnc1SCC(=O)N1CCOCC1,0.3,-2.7,-3.2,1.1,-1.4
CCOC(=O)c1c(C)[nH]c(C(=O)OCC(=O)N2CCN(S(=O)(=O)c3ccccc3)CC2)c1C,-1.2,2.0,1.0,42.2*,-3.3
CCN=c1scc(-c2ccccc2)n1/N=C/c1ccccn1,-0.4,7.7,-1.0,44.2*,-1.0
COc1ccc(C(=O)NCC(c2ccco2)N2CCOCC2)cc1 (stereo not given),0.7,·,1.7,11.1,-0.6
CC(NC(=O)CNC(=O)c1cccc(Cl)c1)c1ccccc1 (stereo not given),-1.9,-2.3,1.5,-2.8,-2.1
O=C1c2cc(Br)ccc2OC2C=CC=CC12 (stereo not given),0.0,-2.5,-2.8,42.0*,2.7
O=C(Nc1ccc2c(c1)OCCO2)C(C1CC1)n1c(=O)c(-c2cc3ccccc3[nH]2)nc2ccccc21 (stereo not given),0.0,·,·,7.1,-5.2
O=[N+]([O-])c1ccc(NN=Cc2cccc([N+](=O)[O-])c2)cc1,0.0,-3.1,-3.2,38.3*,-6.4
O=C(N=C1N=C2C=CC=CN2Cc2ccccc21)c1ccc(S(=O)(=O)N2CCCC2)cc1,0.2,-10.5,2.2,1.9,1.2
CC1(C)c2ccccc2C(=O)c2ccccc21,-0.3,4.8,4.2,45.6*,8.4
COC(=O)C1=C(N)Oc2cc(C)n(CC3CCCO3)c(=O)c2C1c1ccc(Cl)c(Cl)c1 (stereo not given),38.4*,35.1,2.5,32.6*,3.4
CC1(C(=O)NS(=O)(=O)Cc2ccccc2)CCN1C(=O)Cc1ccccc1Cl (stereo not given),-0.1,·,-3.6,5.6,-1.5
COCC(=O)N(C)C[C@@H]1Oc2ncc(Br)cc2C(=O)N([C@@H](C)CO)C[C@H]1C,-1.2,·,3.1,2.5,-2.2
FC(F)(F)c1cnc(Oc2ccc(-c3nnco3)cc2)c(Cl)c1,0.9,-4.4,2.5,29.3,0.8
COc1ccc(NC(=O)C2C3C=CC(C3)C2C(=O)O)cc1 (stereo not given),-0.3,-18.1,2.2,8.3,0.6
Cc1ccc(N(C(=O)Nc2ccccc2)C2=NCC(C)S2)cc1 (stereo not given),-0.1,7.8,-7.2,8.5,8.6
CC(C)OC(=O)CSc1nnc(SCc2cccc3ccccc23)s1,0.6,27.4,2.0,32.2*,-1.9
COc1cccc(-c2oc3c(c2C(=O)OCCN(C)C)C(O)CCC3)c1 (stereo not given),-0.2,·,·,14.0,2.3
CC(C)NC(=O)C1C(c2ccc(C(F)(F)F)cc2)=Nc2ccccc2N1C(=O)c1cccc2ccccc12 (stereo not given),0.3,·,·,23.1,-9.5
NC(=O)c1cc(N)ccc1N1CCCC1,-0.5,11.3,6.5,60.2*,7.5
